Results reported in PMC10784415 (Developmental dynamics : an official publication of the …, 2023).

Columns and labels:
[1] = Body weight at time of sacrifice; assay type: in vivo, rat; details: female rats, high dose, PND37, vs vehicle and low dose; non-significant
Procedure, shortened: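 Male and female Wistar rats received a daily oral gavage of vehicle (acetate buffer pH 4.68:PEG300, 50:50 v/v) or test compound at 0.1 or 1.0 mg/kg, starting on PND7. Rats were euthanized on PND14 or PND37, and body weight was recorded at sacrifice.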

[2] = tested on: constitutive FGFR3 signaling; details: mouse model of achondroplasia; cited from earlier work
[3] = tested on: Wistar rats; assay: MicroCT analysis of dentoalveolar tissues; assay type: in vivo, rat; details: for Rats with aberrant crown and root morphology of mandibular third molars: high dose (1.0 mg/kg) from PND7, PND37
Procedure, shortened: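 Daily oral gavage began at PND7 (vehicle, or test compound at 0.1 or 1.0 mg/kg), and formalin-fixed heads (5 per sex per group) were scanned by microCT at PND14 and PND37. PND37 thresholds were enamel 1500 and dentin/bone 650 mg HA/cm³. Alveolar bone included buccal/lingual, interdental and mesial rise regions. Read-outs were second-molar tissue volumes and densities, first-molar root lengths, and third-molar tissue thickness. Analysis was one-way ANOVA, p<0.05.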

[4] = tested on: Wistar rats; assay: MicroCT analysis of craniofacial bones and sutures; assay type: in vivo, rat
Procedure, shortened: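 Wistar rats received daily oral gavage from PND7 (vehicle acetate buffer pH 4.68/PEG300 50:50, or 0.1 or 1.0 mg/kg) and were examined at PND14 and PND37; 5 per sex per group. MicroCT gave bone volume and mineral density of nasal, premaxilla, maxilla, frontal, parietal and interparietal bones, linear skull measurements from set landmarks, and suture patency on 2D/3D images. Analysis was one-way ANOVA.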

[5] = female rats, high dose, PND37, vs vehicle
[6] = male rats, high dose, PND37, vs vehicle
[7] = female rats, high dose, vs vehicle

Rats with aberrant crown and root morphology of mandibular third molars ([3]; female rats): 100% | Alveolar bone density ([3]; female rats, high dose, PND14, vs vehicle): decreased alveolar bone density | Pulp density of mandibular second molars ([3]; female rats, high dose, PND37): significant increase | Reduction of mandibular first molar dentin volume ([3]; female rats, high dose, PND37, in comparison to the other groups): 12% | Decrease of first molar lingual root length [3, 5]: 9% | Decrease of first molar mesial root length [3, 5]: 8% | Decrease of mandibular third molar dentin volume [3, 5]: 40% | Decrease of mandibular third molar enamel volume [3, 5]: 64% | Decrease of root dentin volume [3, 5]: 21% | Alterations in dental tissues ([3]; low dose (0.1 mg/kg)): did not detect any alterations | Rats with aberrant crown and root morphology of mandibular third molars ([3]; male rats): 80% | Decrease of mandibular third molar dentin volume [3, 6]: 28% | Decrease of mandibular third molar enamel thickness [3, 6]: 33% | Decrease of mandibular third molar enamel volume [3, 6]: 61% | Decrease of root dentin volume [3, 6]: 16% | Dentin mineral density of second molars [3, 6]: significantly higher | Interfrontal suture patency ([4]; female rats, high dose, PND37, vs vehicle and low dose): significantly more patent | Decrease of parietal bone volume ([4]; female rats, high dose, vs low dose): 15% | Decrease of frontal bone volume [4, 7]: 12% | Decrease of interparietal bone mineral density [4, 7]: 4% | Decrease of interparietal bone volume [4, 7]: 18% | Decrease of parietal bone volume [4, 7]: 18% | Coronal suture patency ([4]; females and males, low dose and high dose, PND14, vs vehicle): appeared more patent | Interfrontal suture width [4, 6]: significantly more patent
SMILES: CCN1CCN(c2ccc(Nc3cc(N(C)C(=O)Nc4c(Cl)c(OC)cc(OC)c4Cl)ncn3)cc2)CC1 [infigratinib, 3-(2,6-Dichloro-3,5-dimethoxy-phenyl)-1-{6-[4-(4-ethyl-piperazin-1-yl)-phenylamino]-pyrimidin-4-yl}-1-methyl-urea]
Body weight [1]: trend toward lower body weight | Effect on limb length and calvarial defects [2]: increase limb length and improve calvarial defects
